Experiments:
[1] = system: Rattus norvegicus; assay: Antiinflammatory activity in albino rat assessed as inhibition of carrageenan-induced paw edema at 100 mg/kg, po administered 30 mins prior to challenge measured after 2 hrs relative to untreated control; type: functional
In short: (§1)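 Adult male albino rats (120–140 g), groups of four, fasted 24 h with water allowed. Test compound suspended in 0.5% w/v CMC in water, given orally at 100 mg/kg; controls received CMC alone. After 30 min, 0.1 mL of 1% carrageenan in saline injected subplantar into right hind paw, saline into left. Paw thickness measured by caliper; % inhibition = [(VR−VL)control − (VR−VL)treated]/(VR−VL)control ×100; one-way ANOVA versus control.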

[2] = system: Rattus norvegicus; assay: Antiinflammatory activity in albino rat assessed as inhibition of carrageenan-induced paw edema at 100 mg/kg, po administered 30 mins prior to challenge measured after 4 hrs relative to untreated control; type: functional; in short: as §1
[3] = system: Rattus norvegicus; assay: Antiinflammatory activity in albino rat assessed as inhibition of carrageenan-induced paw edema at 100 mg/kg, po administered 30 mins prior to challenge measured after 1 hr relative to untreated control; type: functional; in short: as §1
[4] = system: Rattus norvegicus; assay: Antiinflammatory activity in albino rat assessed as inhibition of carrageenan-induced paw edema at 100 mg/kg, po administered 30 mins prior to challenge measured after 3 hrs relative to untreated control; type: functional; in short: as §1
[5] = system: Rattus norvegicus; assay: Gastric toxicity in albino rat assessed as ulcer index at 100 mg/kg, po after 5 hrs; type: organism-based; design: dose 100 mg/kg, route oral; details: in vivo
In short: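 Rats dosed orally at 100 mg/kg in 0.5% CMC (n = 4). Stomach lesions counted and graded by area: level I <1 mm², II 1–3 mm², III >3 mm². Ulcer index = 1×(level I count) + 2×(level II) + 3×(level III). Mean ± SEM; one-way ANOVA versus control.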

[6] = system: Rattus norvegicus; assay: Antiinflammatory activity in albino rat assessed as inhibition of carrageenan-induced paw edema at 100 mg/kg, po administered 30 mins prior to challenge measured after 5 hrs relative to untreated control; type: functional; in short: as §1
[7] = Induction of nitric oxide release at 0.1 mM after 5 hrs in phosphate buffer at pH 7.4 by Griess assay; type: physicochemical; details: pH 7.4, 5 h, 100 µM
In short: (§2)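 Compound at a final 10^-4 M with 0.5 mM N-acetylcysteine in phosphate buffer pH 7.4 at 37 °C. Reaction mixture treated with Griess reagent (sulfanilamide, N-naphthylethylenediamine, phosphoric acid), 10 min at room temperature, absorbance read at 546 nm. Sodium nitrite standards (10–80 nmol/mL) used for calibration. NO reported as mol/mol, n = 4 reaction mixtures.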

[8] = Induction of nitric oxide release at 0.1 mM after 2 hrs in phosphate buffer at pH 7.4 by Griess assay; type: physicochemical; details: pH 7.4, 2 h, 100 µM; in short: as §2
[9] = Induction of nitric oxide release at 0.1 mM after 6 hrs in phosphate buffer at pH 7.4 by Griess assay; type: physicochemical; details: pH 7.4, 6 h, 100 µM; in short: as §2
[10] = Induction of nitric oxide release at 0.1 mM after 3 hrs in phosphate buffer at pH 7.4 by Griess assay; type: physicochemical; details: pH 7.4, 3 h, 100 µM; in short: as §2
[11] = Induction of nitric oxide release at 0.1 mM in 0.1 N HCl buffer at pH 1.0 by Griess assay; type: physicochemical; details: pH 1, 100 µM
In short: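 Griess procedure as at neutral pH, but in 0.1 N HCl pH 1 in place of phosphate buffer. Compound at a final 10^-4 M with N-acetylcysteine, 37 °C. Absorbance read at 546 nm against sodium nitrite standards (10–80 nmol/mL). Release expressed relative to a theoretical 1 mol NO/mol compound.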

[12] = Induction of nitric oxide release at 0.1 mM after 1 hr in phosphate buffer at pH 7.4 by Griess assay; type: physicochemical; details: pH 7.4, 1 h, 100 µM; in short: as §2
[13] = Induction of nitric oxide release at 0.1 mM after 4 hrs in phosphate buffer at pH 7.4 by Griess assay; type: physicochemical; details: pH 7.4, 4 h, 100 µM; in short: as §2
[14] = system: Rattus norvegicus; assay: Antiinflammatory activity in albino rat assessed as inhibition of carrageenan-induced paw edema at 100 mg/kg, po administered 30 mins prior to challenge measured after 3 hrs relative to indomethacin; type: functional; design: scale not given: the % may be the effect or the level left
In short: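 Carrageenan paw edema in male albino rats (120–140 g, n = 4, fasted 24 h), compound 100 mg/kg po in 0.5% CMC 30 min before subplantar 1% carrageenan (0.1 mL). Percent edema inhibition at the stated hour from right minus left paw thickness versus the CMC control, then expressed as a percentage of the indomethacin (100 mg/kg) response at the same time.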

Row | Activity [7] | Activity [8] | Activity [9] | Activity [10] | Activity [11] | Activity [12] | Activity [13] | Compound | inhibition in vivo at 100 mg/kg [1] | inhibition in vivo at 100 mg/kg [2] | inhibition in vivo at 100 mg/kg [3] | inhibition in vivo at 100 mg/kg [4] | UI [5] | inhibition in vivo at 100 mg/kg [6] | Activity [14]
1 |  |  |  |  |  |  |  | Nc1ccc(C(=O)/C=C/c2ccc(Cl)cc2)cc1 | 50% | 58% | 41% | 60% | 18 | 54% | 
2 |  |  |  |  |  |  |  | Nc1ccc(C(=O)/C=C/c2ccc3c(c2)OCO3)cc1 | 44% | 50% | 32% | 55% | 20 | 47% | 
3 |  |  |  |  |  |  |  | Nc1ccc(C(=O)/C=C/c2ccco2)cc1 | 38% | 33% | 33% | 42% | 29 | 30% | 
4 |  |  |  |  |  |  |  | COc1ccc(/C=C/C(=O)c2ccc(NC(=O)CBr)cc2)cc1 | 42% | 41% | 37% | 46% | 28 | 34% | 
5 |  |  |  |  |  |  |  | O=C(CBr)Nc1ccc(C(=O)/C=C/c2ccc3c(c2)OCO3)cc1 | 45% | 48% | 40% | 53% | 24 | 46% | 
6 |  |  |  |  |  |  |  | O=C(CBr)Nc1ccc(C(=O)/C=C/c2ccco2)cc1 | 37% | 33% | 30% | 41% | 25.8 | 25% | 
7 |  |  |  |  |  |  |  | CC(Br)C(=O)Nc1ccc(C(=O)/C=C/c2ccc(Cl)cc2)cc1 (centres undefined) | 45% | 54% | 39% | 59% | 16.7 | 50% | 
8 |  |  |  |  |  |  |  | COc1ccc(/C=C/C(=O)c2ccc(NC(=O)C(C)Br)cc2)cc1 (centres undefined) | 40% | 38% | 39% | 40% | 30.1 | 31% | 
9 |  |  |  |  |  |  |  | CC(Br)C(=O)Nc1ccc(C(=O)/C=C/c2ccc3c(c2)OCO3)cc1 (centres undefined) | 43% | 53% | 37% | 56% | 18 | 50% | 
10 |  |  |  |  |  |  |  | CC(Br)C(=O)Nc1ccc(C(=O)/C=C/c2ccco2)cc1 (centres undefined) | 37% | 36% | 30% | 42% | 25.3 | 34% | 
11 |  |  |  |  |  |  |  | CC(=O)c1ccc(OCC(=O)Nc2ccc(C(=O)/C=C/c3ccc(Cl)cc3)cc2)cc1 | 52% | 58% | 43% | 61% | 8.1 | 55% | 
12 |  |  |  |  |  |  |  | COc1ccc(/C=C/C(=O)c2ccc(NC(=O)COc3ccc(C(C)=O)cc3)cc2)cc1 | 35% | 33% | 28% | 42% | 6 | 30% | 
13 |  |  |  |  |  |  |  | CC(=O)c1ccc(OCC(=O)Nc2ccc(C(=O)/C=C/c3ccco3)cc2)cc1 | 32% | 39% | 28% | 45% | 5 | 36% | 
14 | 0.37 mol/mol | 0.19 mol/mol | 0.36 mol/mol | 0.22 mol/mol | Not Active | 0.13 mol/mol | 0.41 mol/mol | C/C(=N/O)c1ccc(OCC(=O)Nc2ccc(C(=O)/C=C/c3ccc(Cl)cc3)cc2)cc1 | 54% | 55% | 39% | 66% | 2.2 | 49% | 85%
15 | 0.16 mol/mol | 0.12 mol/mol | 0.15 mol/mol | 0.14 mol/mol | Not Active | 0.11 mol/mol | 0.3 mol/mol | COc1ccc(/C=C/C(=O)c2ccc(NC(=O)COc3ccc(/C(C)=N\O)cc3)cc2)cc1 | 41% | 42% | 33% | 46% | 5 | 37% | 59%
16 | 0.26 mol/mol | 0.16 mol/mol | 0.24 mol/mol | 0.25 mol/mol | Not Active | 0.14 mol/mol | 0.31 mol/mol | C/C(=N/O)c1ccc(OCC(=O)Nc2ccc(C(=O)/C=C/c3ccc4c(c3)OCO4)cc2)cc1 | 49% | 52% | 40% | 59% | 4 | 44% | 77%
17 | 0.14 mol/mol | 0.12 mol/mol | 0.13 mol/mol | 0.12 mol/mol | Not Active | 0.1 mol/mol | 0.28 mol/mol | C/C(=N/O)c1ccc(OCC(=O)Nc2ccc(C(=O)/C=C/c3ccco3)cc2)cc1 | 44% | 48% | 36% | 49% | 4.8 | 42% | 64%
18 | 0.52 mol/mol | 0.27 mol/mol | 0.3 mol/mol | 0.47 mol/mol | Not Active | 0.11 mol/mol | 0.482 mol/mol | COc1ccc(/C=C/C(=O)c2ccc(NC(=O)COCc3c(-c4ccccc4)no[n+]3[O-])cc2)cc1 | 42% | 55% | 30% | 56% | 2 | 49% | 73%
19 | 0.65 mol/mol | 0.23 mol/mol | 0.54 mol/mol | 0.4 mol/mol | Not Active | 0.16 mol/mol | 0.499 mol/mol | O=C(COCc1c(-c2ccccc2)no[n+]1[O-])Nc1ccc(C(=O)/C=C/c2ccco2)cc1 | 45% | 58% | 30% | 59% | 2.5 | 49% | 76%
20 |  |  |  |  |  |  |  | COc1ccc(/C=C/C(=O)c2ccc(N)cc2)cc1 | 48% | 48% | 42% | 51% | 22.5 | 40% | 
21 |  |  |  |  |  |  |  | [O-][n+]1onc(-c2ccccc2)c1CO |  |  |  |  | 1.5 |  | 

From ChEMBL document CHEMBL1926598, “Synthesis, anti-inflammatory activity and ulcerogenic liability of novel nitric oxide donating/chalcone hybrids” (Bioorg Med Chem, 2012)
